The source of these data is ChEMBL document CHEMBL1130149, “Medetomidine analogs as alpha 2-adrenergic ligands. 3. Synthesis and biological evaluation of a new series of medetomidine analogs and their potential binding interactions with alpha 2-adrenoceptors involving a "methyl pocket"” (J Med Chem, 1997).

Assay [1] concerns the target Adrenergic receptor alpha (Rattus norvegicus) (UniProt P15823+P23944+P43140+P22086+P19328+P22909). In words: Relative affinity for Alpha 2 over Alpha 1 adrenergic receptors. In kind it is protein assay.
Assay [2] has as its target T1, Adrenergic receptor alpha-1 (Rattus norvegicus, UniProt P15823+P23944+P43140).
T1 sequence (P15823 whole entry): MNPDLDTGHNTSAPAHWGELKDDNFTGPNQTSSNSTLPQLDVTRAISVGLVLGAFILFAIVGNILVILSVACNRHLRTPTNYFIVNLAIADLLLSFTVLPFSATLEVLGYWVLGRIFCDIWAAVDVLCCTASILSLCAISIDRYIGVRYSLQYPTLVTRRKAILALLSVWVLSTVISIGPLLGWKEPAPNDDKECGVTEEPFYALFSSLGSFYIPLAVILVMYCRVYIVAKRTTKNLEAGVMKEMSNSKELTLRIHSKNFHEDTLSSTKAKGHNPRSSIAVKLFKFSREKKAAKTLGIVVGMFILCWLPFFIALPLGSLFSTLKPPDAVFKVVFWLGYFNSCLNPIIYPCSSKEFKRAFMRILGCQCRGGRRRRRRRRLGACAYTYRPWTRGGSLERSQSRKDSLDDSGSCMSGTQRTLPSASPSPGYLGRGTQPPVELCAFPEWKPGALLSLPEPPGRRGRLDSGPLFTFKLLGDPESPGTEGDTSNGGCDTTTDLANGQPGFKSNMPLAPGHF
T1 sequence (P23944 whole entry): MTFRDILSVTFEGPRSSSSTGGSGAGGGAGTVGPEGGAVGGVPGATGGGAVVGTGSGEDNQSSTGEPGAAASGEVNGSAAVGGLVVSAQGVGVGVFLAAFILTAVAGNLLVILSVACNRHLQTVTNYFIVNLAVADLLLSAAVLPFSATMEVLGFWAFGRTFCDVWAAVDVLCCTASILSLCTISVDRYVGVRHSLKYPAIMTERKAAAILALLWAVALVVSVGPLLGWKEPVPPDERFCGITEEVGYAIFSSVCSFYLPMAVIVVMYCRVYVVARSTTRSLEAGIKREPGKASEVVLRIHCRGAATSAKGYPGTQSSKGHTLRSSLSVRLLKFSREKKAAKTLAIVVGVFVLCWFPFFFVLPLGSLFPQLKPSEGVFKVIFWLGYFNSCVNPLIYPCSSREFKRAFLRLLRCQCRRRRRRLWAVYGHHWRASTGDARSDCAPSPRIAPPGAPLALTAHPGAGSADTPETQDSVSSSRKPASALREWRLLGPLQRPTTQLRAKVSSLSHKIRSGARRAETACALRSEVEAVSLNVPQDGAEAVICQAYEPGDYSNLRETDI
T1 sequence (P43140 whole entry): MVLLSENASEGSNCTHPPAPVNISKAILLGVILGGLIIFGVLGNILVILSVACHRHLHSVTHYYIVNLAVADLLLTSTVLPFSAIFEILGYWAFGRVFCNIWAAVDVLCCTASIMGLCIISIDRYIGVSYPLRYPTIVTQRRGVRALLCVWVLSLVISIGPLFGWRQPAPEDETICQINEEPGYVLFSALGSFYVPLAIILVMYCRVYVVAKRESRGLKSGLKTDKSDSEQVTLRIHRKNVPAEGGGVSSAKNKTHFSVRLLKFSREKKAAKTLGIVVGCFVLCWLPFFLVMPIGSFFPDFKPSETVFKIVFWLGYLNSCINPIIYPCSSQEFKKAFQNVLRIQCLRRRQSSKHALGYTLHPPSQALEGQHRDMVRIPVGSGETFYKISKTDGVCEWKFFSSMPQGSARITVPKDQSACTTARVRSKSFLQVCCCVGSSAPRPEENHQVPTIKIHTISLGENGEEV
Briefly: Displacement of [3H]-prazosin from Alpha-1 adrenergic receptor of rat brain membranes. In kind it is cell membranes, Membrane. In outline:
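Rat brain membrane fractions incubated with 0.1 nM [3H]prazosin for α1 sites. Nonspecific binding defined with 10 μM phentolamine. IC50 (analog concentration reducing specific binding by 50%) converted to Ki by Ki = IC50(1 + [L]/Kd), where [L] is the radioligand concentration and Kd its equilibrium dissociation constant.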

The target in assay [3] is T2, Adrenergic receptor alpha-2 (Rattus norvegicus, UniProt P22086+P19328+P22909).
T2 sequence (P22086 whole entry): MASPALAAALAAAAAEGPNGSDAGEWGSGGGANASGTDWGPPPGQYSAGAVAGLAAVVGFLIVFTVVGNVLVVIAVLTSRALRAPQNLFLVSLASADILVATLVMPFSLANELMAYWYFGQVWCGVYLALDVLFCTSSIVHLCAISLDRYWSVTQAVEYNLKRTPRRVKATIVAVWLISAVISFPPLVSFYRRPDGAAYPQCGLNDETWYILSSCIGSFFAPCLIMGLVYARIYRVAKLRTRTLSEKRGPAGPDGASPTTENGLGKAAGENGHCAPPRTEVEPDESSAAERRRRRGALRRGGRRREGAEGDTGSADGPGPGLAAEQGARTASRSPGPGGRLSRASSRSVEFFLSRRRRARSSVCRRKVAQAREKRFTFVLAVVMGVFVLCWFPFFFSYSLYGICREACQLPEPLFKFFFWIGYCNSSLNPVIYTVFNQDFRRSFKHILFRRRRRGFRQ
T2 sequence (P19328 whole entry): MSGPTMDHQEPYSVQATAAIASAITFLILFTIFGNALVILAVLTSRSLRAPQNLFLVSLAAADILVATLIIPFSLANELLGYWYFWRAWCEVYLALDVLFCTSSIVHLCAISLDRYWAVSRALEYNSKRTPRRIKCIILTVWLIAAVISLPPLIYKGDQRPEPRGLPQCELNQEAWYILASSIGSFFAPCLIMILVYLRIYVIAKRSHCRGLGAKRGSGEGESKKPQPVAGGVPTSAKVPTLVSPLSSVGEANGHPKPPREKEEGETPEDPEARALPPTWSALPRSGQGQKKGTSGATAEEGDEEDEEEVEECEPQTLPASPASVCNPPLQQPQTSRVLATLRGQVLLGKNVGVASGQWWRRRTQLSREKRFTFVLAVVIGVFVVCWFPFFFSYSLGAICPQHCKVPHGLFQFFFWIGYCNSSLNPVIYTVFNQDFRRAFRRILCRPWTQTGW
T2 sequence (P22909 whole entry): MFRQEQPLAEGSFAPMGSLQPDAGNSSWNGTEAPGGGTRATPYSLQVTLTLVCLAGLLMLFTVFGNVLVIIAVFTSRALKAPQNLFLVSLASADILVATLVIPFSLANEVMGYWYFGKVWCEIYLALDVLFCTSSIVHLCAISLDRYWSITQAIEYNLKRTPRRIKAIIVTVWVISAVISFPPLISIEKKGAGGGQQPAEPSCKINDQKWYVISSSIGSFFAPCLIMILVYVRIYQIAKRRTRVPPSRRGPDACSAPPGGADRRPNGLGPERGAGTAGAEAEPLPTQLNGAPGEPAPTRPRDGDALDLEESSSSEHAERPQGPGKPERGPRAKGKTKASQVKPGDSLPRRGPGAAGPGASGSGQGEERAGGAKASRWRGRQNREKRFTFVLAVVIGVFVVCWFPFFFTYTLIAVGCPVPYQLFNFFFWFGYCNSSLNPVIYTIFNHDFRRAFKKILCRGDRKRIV
Briefly: Displacement of [3H]rauwolscine from Alpha-2 adrenergic receptor of rat brain membranes. In kind it is cell membranes, Membrane. In outline:
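Rat brain membrane fractions incubated with 0.2 nM [3H]rauwolscine for α2 sites. Nonspecific binding defined with 10 μM phentolamine. IC50 (analog concentration reducing specific binding by 50%) converted to Ki by Ki = IC50(1 + [L]/Kd), where [L] is the radioligand concentration and Kd its equilibrium dissociation constant.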

SMILES strings stand for the structures.

Molecule `COc1ccc2c(c1)C(c1c[nH]cn1)=CCC2` had a Selectivity in assay [1] of 9.03. Further, the Ki came out at 14200 nM in assay [2] and 1570 nM in assay [3].
In the same order, the values of `Cc1cccc2c1CCCC2c1c[nH]cn1` (stereo not given) are 2.01, 191 nM and 95 nM.
In the case of `Cc1cc(C)c2c(c1)C(c1c[nH]cn1)CCC2` (stereo not given), the Selectivity in assay [1] was 1.27. Further, the Ki in assay [2] was determined as 131 nM; in assay [3], 103 nM.
In the same order, the values of `COc1cccc2c1CCC=C2c1c[nH]cn1` are 2.1, 2970 nM and 1420 nM.
Molecule `COc1ccc2c(c1)C(c1c[nH]cn1)CCC2` (stereo not given) yielded a Selectivity in assay [1] of 8.81. The Ki in assay [2] came to 1770 nM; in assay [3], 201 nM.
In the same order, the values of `Oc1cccc2c1CCCC2c1c[nH]cn1` (stereo not given) are 2.01, 126 nM and 63 nM.
In assay [1], `Cc1cccc(C(C)c2c[nH]cn2)c1C` (stereo not given) had a Selectivity of 44.4.
Consider `COc1ccc2c(c1)CCCC2c1c[nH]cn1` (stereo not given), for which the Selectivity in assay [1] turned out to be 1.17. In addition, the figures for the Ki in assay [2] and in assay [3] were 198 nM and 169 nM, respectively.
In the same order, the values of `COc1cccc2c1CCCC2c1c[nH]cn1` (stereo not given) are 2.48, 243 nM and 98 nM.
In assay [1], `C1=C(c2c[nH]cn2)c2cccc(OCc3ccccc3)c2CC1` returned a Selectivity of 3.09. Moreover, the Ki is 8250 nM in assay [2] and 2670 nM in assay [3].
In the same order, the values of `COc1ccc2c(c1)CCC=C2c1c[nH]cn1` are 2.81, 1630 nM and 580 nM.
In the same order, the values of `Cc1cc(C)c2c(c1)C(c1c[nH]cn1)=CCC2` are 12.8, 2960 nM and 232 nM.
Molecule `Cc1cccc2c1CCC2c1c[nH]cn1` (stereo not given) showed a Selectivity in assay [1] of 8.29. The Ki in assay [2] was found to be 73 nM; in assay [3], 8.8 nM.
In the same order, the values of `Cc1cccc2c1CCC=C2c1c[nH]cn1` are 32, 992 nM and 31 nM.
